Source: ChEMBL document CHEMBL4425134, “Analogs of the ATP-Sensitive Potassium (KATP) Channel Opener Cromakalim with in Vivo Ocular Hypotensive Activity” (J Med Chem, 2016)
Active and inactive are the calls of the source. The calls are words filed in the database; no cut-off is given here.

Key:
Mus musculus [1] = assay: Antiglaucoma activity in normotensive C57BL/6 mouse assessed as reduction in intraocular pressure at 5 mM compound solution in PBS administered topically once daily as bolus dose to one eye for 6 days measured up to 23 hrs post daily administration by tonometer; format: functional
Summary of the method: (§1)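 Mice received a 5 mM solution in PBS as a 5 µl topical bolus to one eye once daily for 6 days, with PBS to the contralateral eye. IOP was read by rebound tonometer in conscious mice at 1, 4 and 23 h post-dose and averaged. Values are expressed as treated minus control eye. Readings continued after treatment stopped. n=10 (days 1–9), n=6 (days 10–12).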

Mus musculus [2] = assay: Antiglaucoma activity in normotensive C57BL/6 mouse assessed as reduction in intraocular pressure at 5 mM compound solution in PBS administered topically once daily as bolus dose to one eye for 6 days measured up to 72 hrs post treatment by tonometer; format: functional, organism-based; summary of the method: as §1
Oryctolagus cuniculus [3] = assay: (§2) Antiglaucoma activity in normotensive Dutch-belted pigmented rabbit assessed as reduction in intraocular pressure at 2.5 mM administered topically as solution in PBS once daily as bolus dose to contralateral eye for 4 days followed by 5 mM compound treatment for 4 days measured up to 23 hrs post daily administration by tonometer; format: functional
Summary of the method: (§3)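 In normotensive Dutch-belted pigmented rabbits, a PBS solution was applied topically as a 50 µL bolus to one eye once daily: 2.5 mM for 4 days, then 5 mM for 4 days. IOP was measured at 1, 4 and 23 h after each dose and averaged. Values are the absolute difference between treated and control eyes (mmHg).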

Oryctolagus cuniculus [4] = assay: as §2, with “5” for “2.5”, “pretreated with 2.5” for “followed by 5”, “compound” for “compound treatment”; format: functional; summary of the method: as §3
Mus musculus [5] = assay: Antiglaucoma activity in normotensive C57BL/6 mouse assessed as reduction in intraocular pressure at 5 mM administered topically as solution in mixture of DMSO, cremophor EL and PBS once daily as bolus dose to one eye for 5 days measured up to 23 hrs post daily administration by tonometer; format: functional
Summary of the method: (§4)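 Following baseline IOP, C57BL/6 mice were dosed topically once daily with a 5 µl bolus to one eye. Dexromakalim was given for 6 days, then levromakalim for 5 days. Each was made as a 100 mM DMSO stock diluted to 5 mM with 10% cremophor EL in PBS. IOP was read by rebound tonometer versus the vehicle-treated contralateral eye.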

[6] = Solubility in water at 10 mg/ml; format: physicochemical; details: buffer
[7] = Stability of compound in D2O solution; format: physicochemical
Mus musculus [8] = assay: Antiglaucoma activity in normotensive C57BL/6 mouse assessed as reduction in intraocular pressure at 2.5 mM compound solution in PBS administered topically once daily as bolus dose to contralateral eye for 7 days measured up to 23 hrs post daily administration by tonometer; format: functional
Summary of the method: (§5)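 C57BL/6 retired breeders (>7 months old) received a 5 µl bolus of 2.5 mM solution in PBS topically to one eye once daily for 7 consecutive days, with PBS to the contralateral eye. IOP was measured in conscious, non-anesthetized mice by hand-held rebound tonometer at 1, 4 and 23 h after dosing. Daily IOP is the mean of the three readings, expressed as treated minus vehicle eye (mm Hg). n=10 (days 1–10), n=6 after.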

Mus musculus [9] = assay: Antiglaucoma activity in normotensive C57BL/6 mouse assessed as reduction in intraocular pressure at 2.5 mM compound solution in PBS administered topically once daily as bolus dose to contralateral eye for 7 days measured up to 48 hrs after cessation of drug treatment by tonometer; format: functional, organism-based; summary of the method: as §5
Mus musculus [10] = assay: Antiglaucoma activity in normotensive C57BL/6 mouse assessed as reduction in intraocular pressure at 5 mM administered topically as solution in PBS once daily as bolus dose to contralateral eye for 5 days followed by 5 mM sodium (3S,4R)-6-cyano-2,2-dimethyl-4-(2-oxopyrrolidin-1-yl)chroman-3-yl phosphate treatment for 5 days by tonometer; format: functional
Summary of the method: (§6)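 C57BL/6 mice received sequential once-daily topical 5 µl boluses of 5 mM enantiomers dissolved in PBS to one eye, with vehicle to the contralateral eye. IOP was read by rebound tonometer in conscious mice at 1, 4 and 23 h post-dose, averaged, and expressed relative to the vehicle eye. n=10.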

[11] = (§7) Toxicity in normotensive C57BL/6 mouse assessed as effect on cell structure in aqueous humor outflow pathway at 5 mM administered topically as solution in PBS once daily as bolus dose to contralateral eye for 5 days by hematoxylin and eosin staining based transmission electron microscopic analysis; format: organism-based; details: in vivo, topical_or_ocular, 120 h, 5000 µM
[12] = (§8) Toxicity in normotensive C57BL/6 mouse assessed as effect on cell number in aqueous humor outflow pathway at 5 mM administered topically as solution in PBS once daily as bolus dose to contralateral eye for 5 days by hematoxylin and eosin staining based transmission electron microscopic analysis; format: organism-based; details: in vivo, topical_or_ocular, 120 h, 5000 µM
[13] = Prodrug activation in buffer containing ZnCl2, MgCl2 and sodium glycine assessed as alkaline phosphatase (unknown origin)-mediated levcromakalim formation; details: human
[14] = Toxicity in normotensive C57BL/6 mouse assessed as alteration in morphology of aqueous humor outflow pathway at 2.5 mM compound solution in PBS administered topically once daily as bolus dose to contralateral eye for 7 days by hematoxylin and eosin staining based transmission electron microscopic analysis; format: organism-based; details: in vivo, topical_or_ocular, 168 h, 2500 µM
Summary of the method: (§9)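 After once-daily topical dosing of C57BL/6 mice with 2.5 mM in PBS (5 µl), some animals were sacrificed. Aqueous outflow pathway tissues (trabecular meshwork, Schlemm's canal) were examined by hematoxylin and eosin stained sections and by transmission electron microscopy. Cell structure and number were compared with vehicle-treated eyes.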

[15] = as §7, with “at 2.5” for “at 5”, “mM compound” for “mM administered topically as”, “PBS administered topically” for “PBS”, “for 7” for “for 5”; format: organism-based; details: in vivo, topical_or_ocular, 168 h, 2500 µM; summary of the method: as §9
[16] = as §8, with “at 2.5” for “at 5”, “mM compound” for “mM administered topically as”, “PBS administered topically” for “PBS”, “for 7” for “for 5”; format: organism-based; details: in vivo, topical_or_ocular, 168 h, 2500 µM; summary of the method: as §9
Mus musculus [17] = assay: Antiglaucoma activity in normotensive C57BL/6 mouse assessed as reduction in intraocular pressure at 5 mM administered topically as solution in PBS once daily as bolus dose to contralateral eye for 5 days pretreated with 5 mM sodium (3R,4S)-6-cyano-2,2-dimethyl-4-(2-oxopyrrolidin-1-yl)chroman-3-yl phosphate for 5 days by tonometer; format: functional; summary of the method: as §6
Mus musculus [18] = assay: Antiglaucoma activity in normotensive C57BL/6 mouse assessed as reduction in intraocular pressure at 5 mM administered topically as solution in mixture of DMSO, cremophor EL and PBS once daily as bolus dose to one eye for 6 days followed by 5 mM levcromakalim treatment for 5 days by tonometer; format: functional; summary of the method: as §4
[19] = (§10) Toxicity in normotensive C57BL/6 mouse assessed as effect on cell structure in aqueous humor outflow pathway at 5 mM administered topically as solution in mixture of DMSO, cremophor EL and PBS once daily as bolus dose to one eye for 6 days by hematoxylin and eosin staining based transmission electron microscopic analysis; format: organism-based; details: in vivo, topical_or_ocular, 144 h, 5000 µM
[20] = as §10, with “number” for “structure”; format: organism-based; details: in vivo, topical_or_ocular, 144 h, 5000 µM
[21] = Stability in D2O solution assessed as compound decomposition after 1 week by 1H NMR analysis; format: physicochemical; details: 168 h
[22] = Stability in D2O solution assessed as compound decomposition after 1 week by 31P NMR analysis; format: physicochemical; details: 168 h
Mus musculus [23] = assay: Antiglaucoma activity in normotensive C57BL/6 mouse assessed as reduction in intraocular pressure at 5 mM administered topically as solution in mixture of DMSO, cremophor EL and PBS once daily as bolus dose to contralateral eye for 5 days pretreated with 5 mM dexcromakalim for 6 days by tonometer; format: functional; summary of the method: as §4
[24] = as §10, with “to contralateral” for “to one”, “for 5” for “for 6”; format: organism-based; details: in vivo, topical_or_ocular, 120 h, 5000 µM
[25] = as §10, with “cell number” for “cell structure”, “to contralateral” for “to one”, “for 5” for “for 6”; format: organism-based; details: in vivo, topical_or_ocular, 120 h, 5000 µM

Structure (SMILES): CC1(C)Oc2ccc(C(F)(F)F)cc2[C@@H](N2CCCC2=O)[C@@H]1OP(=O)([O-])[O-].[Na+].[Na+]
- Activity (Mus musculus [1]): 3.91 mmHg
- Activity (Mus musculus [2]): Active
- Activity (Oryctolagus cuniculus [3]): 1.06 mmHg
- Activity (Oryctolagus cuniculus [4]): 1.6 mmHg

Structure (SMILES): CC1(C)Oc2ccc(C#N)cc2[C@@H](N2CCCC2=O)[C@@H]1O (racemic) [LEVCROMAKALIM]
- Activity (Mus musculus [5]): 3.19 mmHg

Structure (SMILES): CC1(C)Oc2ccc(C#N)cc2[C@@H](N2CCCC2=O)[C@@H]1OP(=O)([O-])[O-].[Na+].[Na+] (racemic)
- solubility [6]: Soluble
- Stability [7]: > 6 months
- Activity (Mus musculus [8]): 2.5 mmHg

Structure (SMILES): CC1(C)Oc2ccc(C#N)cc2[C@@H](N2CCCC2=O)[C@@H]1OP(=O)(O)O
- Activity (Mus musculus [9]): inactive

Structure (SMILES): CC1(C)Oc2ccc(C#N)cc2[C@H](N2CCCC2=O)[C@H]1OP(=O)([O-])[O-].[Na+].[Na+]
- Activity (Mus musculus [10]): 0.14 mmHg
- Activity [11]: Non-Toxic
- Activity [12]: Non-Toxic

Structure (SMILES): CC1(C)Oc2ccc(C#N)cc2[C@@H](N2CCCC2=O)[C@@H]1OP(=O)([O-])[O-].[Na+].[Na+]
- Drug metabolism [13]: Metabolite_Detected
- Activity (Mus musculus [8]): 3.14 mmHg
- Activity [14]: Non-Toxic
- Activity [15]: Non-Toxic
- Activity [16]: Non-Toxic
- Activity [11]: Non-Toxic
- Activity [12]: Non-Toxic
- Activity (Mus musculus [17]): 3.82 mmHg
- Activity (Oryctolagus cuniculus [3]): 2.02 mmHg
- Activity (Oryctolagus cuniculus [4]): 2.26 mmHg

Structure (SMILES): CC(C)C[C@H](NC(=O)CN)C(=O)O[C@H]1[C@H](N2CCCC2=O)c2cc(C#N)ccc2OC1(C)C
- Activity (Mus musculus [1]): 2.45 mmHg

Structure (SMILES): CC(C)C[C@H](NC(=O)CN)C(=O)OCO[C@H]1[C@H](N2CCCC2=O)c2cc(C#N)ccc2OC1(C)C
- Activity (Mus musculus [1]): 1.93 mmHg

Structure (SMILES): CC1(C)Oc2ccc(C#N)cc2[C@H](N2CCCC2=O)[C@H]1O [(-)-CROMAKALIM]
- Activity (Mus musculus [18]): 0.73 mmHg
- Activity [19]: Non-Toxic
- Activity [20]: Non-Toxic

Structure (SMILES): CC1(C)Oc2ccc(C#N)cc2[C@@H](N2CCCC2=O)[C@@H]1OCOP(=O)([O-])[O-].[Na+].[Na+] (racemic)
- Stability [21]: Stable
- Stability [22]: Stable
- Activity (Mus musculus [8]): 1.81 mmHg

Structure (SMILES): CC(C)C[C@@H](NC(=O)CN)C(=O)O[C@H]1[C@H](N2CCCC2=O)c2cc(C#N)ccc2OC1(C)C
- Activity (Mus musculus [1]): 1.57 mmHg

Structure (SMILES): CC1(C)Oc2ccc(C#N)cc2[C@@H](N2CCCC2=O)[C@@H]1O [LEVCROMAKALIM]
- Activity (Mus musculus [23]): 3.37 mmHg
- Activity [24]: Non-Toxic
- Activity [25]: Non-Toxic
